# Scp1 inh – blocks human Scp-1 phosphatase activity | Q9GZU7 | Recombinant Scp1, phosphopeptide, malachite green phosphate absorbance | inhibition, % at 20 µM | 340,000 compounds, 0.88% hits;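 active = inhibition above about 50% at 20 µM, limit read from the data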
# Target sequence (Q9GZU7 76-261 limits assumed): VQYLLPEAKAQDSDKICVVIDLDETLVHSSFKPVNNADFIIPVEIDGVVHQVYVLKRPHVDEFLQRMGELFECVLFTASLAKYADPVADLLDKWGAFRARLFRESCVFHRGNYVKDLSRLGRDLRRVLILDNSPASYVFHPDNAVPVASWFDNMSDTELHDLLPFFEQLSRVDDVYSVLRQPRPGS
#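 Test system – truncated SCP-1 phosphatase (76-261aa) · Reagent – Phosphorylated 17-residue peptide substrate · Incubation – 45 min room-temperature reaction, 5 min colour, 30 min stabiliser · Detection – colorimetric phosphate reagent with accelerator and stabiliser, absorbance at 630 nm · Measure – % inhibition at 20 µM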
# DNMT1 block – blocks human DNA methyltransferase DNMT1. DNMT1 molecular beacon, Hinp1I cleavage, fluorescence. inhibition (reported as % activation of signal), % at 10 µM. 360,000 compounds, 0.83% hits. AID 588458; in the data active = inhibition above about 50%
# NadD inh – inhibitors of Staphylococcus aureus NadD; 360,000 compounds, 0.78% hits; purified NadD enzyme, colorimetric absorbance read-out; inhibition, % at 20 µM; AID 602399; in the data active = inhibition above about 26%
# LMPTP block – LMPTP (human) inhibition; recombinant LMPTP-A, OMFP fluorogenic substrate, fluorescence intensity; P24666; AID 651560; 360,000 compounds, 0.22% hits; inhibition, % at 20 µM;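 active = compounds that cut the enzyme signal by at least half of the control window in the single-dose screen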
# Target sequence (P24666 whole entry, looked up): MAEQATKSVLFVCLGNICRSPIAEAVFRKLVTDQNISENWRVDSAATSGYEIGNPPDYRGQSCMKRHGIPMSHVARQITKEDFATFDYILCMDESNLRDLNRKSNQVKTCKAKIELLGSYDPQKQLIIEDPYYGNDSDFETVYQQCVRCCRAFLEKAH
#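 Test system: LMPTP-A, protein tyrosine phosphatase of low molecular weight; Input: 0.625 nM enzyme; Incubation: 50 min dark incubation at room temperature; Signal: endpoint fluorescence intensity from OMFP dephosphorylation; Read-out basis: % inhibition versus control wells.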
# STEP block – blocks human striatal-enriched tyrosine phosphatase | inhibition, % at 20 µM | AID 588621 | P54829 | 360,000 compounds, 0.25% hits | recombinant STEP, OMFP fluorogenic substrate, fluorescence;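 active = inhibition at 20 µM, scaled per plate between control wells, above about 37%, limit read from the data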
#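 material = STEP tyrosine phosphatase | reagent = fluorogenic phosphatase substrate OMFP at 25 µM final | doses = single compound dose of 20 µM, 1% DMSO final | schedule = 20 min reaction, room temperature, in the dark | measured by = fluorescence, 480/540 nm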
# SUMO1-SIM PPI – modulators of human SUMO1-mediated protein-protein interactions. P63165. SUMO1 binding to a labelled peptide, TR-FRET, 1 h. inhibition, % at 20 µM. 360,000 compounds, 0.33% hits. AID 602429; in the data active = inhibition above about 37%
# Target sequence (P63165 whole entry, looked up): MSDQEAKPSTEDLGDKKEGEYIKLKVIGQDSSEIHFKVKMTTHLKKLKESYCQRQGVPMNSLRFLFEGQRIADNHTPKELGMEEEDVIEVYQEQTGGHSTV
# Scp1 confirm – confirmation of human Scp-1 phosphatase inhibitors | inhibition, % at 20 µM | 2,500 compounds, 61% hits | AID 540281 | shares compounds with Scp1 inh | recombinant SCP-1 catalytic domain, phosphate release, malachite green absorbance
# MG interference – colorimetric interference in Scp-1 counter-screen. shares compounds with Scp1 inh. apparent inhibition (interference), % at 20 µM. Colorimetric interference counterscreen, malachite green absorbance 630 nm. AID 540313. 2,500 tested, under 10 active;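 also: compounds added after enzyme reaction finished so only phosphate colour detection is probed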
# Scp1 DSF – Scp-1 (human) binding by thermal shift; 1,500 compounds, 25% hits; Recombinant SCP1, Sypro Orange thermal shift Tm; AID 540329; shares compounds with Scp1 inh; thermal shift relative to vanadate control, % at 40 µM;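 active = substances whose mean melting-temperature shift, as a percentage of the reference inhibitor's shift, reaches about 5.3%, limit read from the data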
# DNMT1 interf DR – shows spectral interference in the DNMT1 beacon assay | shares compounds with DNMT1 block | 200 tested, under 10 active | AID 602382 | IC50, µM | molecular beacon fluorescence, spectral interference counter-screen; call rule not given here
# DNMT1 confirm – DNMT1 inhibition confirmation, single concentration; shares compounds with DNMT1 block; DNMT1 molecular beacon HinP1I cleavage, fluorescence; inhibition, % at 10 µM; 2,300 compounds, 8% hits; AID 602385;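 active = average inhibition of at least 30% in the single-concentration confirmation test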
# DNMT1 interf – shows spectral interference in the DNMT1 beacon assay; activation (fluorescence interference), % at 10 µM; DNMT1 molecular beacon spectral interference counterscreen, fluorescence 485/520; shares compounds with DNMT1 block; 2,300 compounds, 1% hits;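 active = activation of at least 30% at 10 µM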;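 also: DNMT1 catalytic domain with a HinP1I cleavage step and a FAM/dabcyl DNA beacon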
# A number is an active result; i = inactive; nt = no result shown. An excerpt weighted towards active compounds, which were near 2.4% of everything screened.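 The calls were made as follows, unless noted: active = inhibition of at least 30% at 20 µM; inactive = the rest.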
SMILES,Scp1 inh,DNMT1 block,NadD inh,LMPTP block,STEP block,SUMO1-SIM PPI,Scp1 confirm,MG interference,Scp1 DSF,DNMT1 confirm,DNMT1 interf,others
COc1ccc(N(CC(=O)N/N=C/c2ccco2)S(=O)(=O)c2ccccc2)cc1,i,i,i,i,i,i,nt,nt,nt,nt,nt,
O=C(O)c1cccc(-n2cccc2/C=C2/SC(=O)N(CC(=O)N3CCCC3)C2=O)c1,66.7,70.0,i,i,i,i,54.1,i,i,i,i,
O=C(CCS(=O)(=O)c1ccc(Br)cc1)N1CCCCCC1,79,100,i,i,i,43,66,i,i,i,i,
CSCCC(NS(=O)(=O)c1ccc(Cl)cc1)C(=O)OCc1c(Cl)cccc1Cl (stereo unspecified),i,i,i,i,i,i,nt,nt,nt,nt,nt,
CN(C)c1ccc(CNS(=O)(=O)c2csc(C(N)=O)c2)cc1,i,i,i,i,i,i,i,i,nt,nt,nt,
Cc1ccc(/C=C/C(=O)Nc2nnc(SCc3ccc(C#N)cc3)s2)o1,i,i,i,i,i,i,nt,nt,nt,i,i,
CCN(CC(=O)Nc1c(F)cccc1F)C(=O)CCc1nc2sc3c(c2c(=O)[nH]1)CCCC3,65,54,i,i,i,i,59,i,9.0,i,i,
CC(Cc1c[nH]c2ccccc12)C(=O)NCc1ccco1 (stereo unspecified),103,74,i,i,i,60,60,i,i,i,i,
Cc1cccn2c(=O)c3cc(C#N)c(=NC(=O)c4ccco4)n(Cc4ccco4)c3nc12,76.2,61.2,i,i,i,i,35.7,i,10.0,i,i,
CCOC(=O)[C@]12CCCC=C1N(CCC1=CCCCC1)C(=O)[C@H](CC(=O)NCC1CCCCC1)C2,nt,nt,nt,i,nt,i,nt,nt,nt,nt,nt,
Cc1ccc(S(=O)(=O)NC(C)CCc2ccccc2)cc1C(N)=O (stereo unspecified),i,i,i,i,i,i,i,i,nt,nt,nt,
Cc1onc(-c2ccccc2Cl)c1C(=O)NCc1ccco1,82.8,63.0,i,i,i,i,i,i,nt,i,i,
CCOC(=O)Nc1cc2c(cc1[N+](=O)[O-])-c1ccccc1C2=O,i,i,i,i,i,i,nt,nt,nt,nt,nt,
CCCNC(=O)c1cc(C2CCCCN2C(=O)c2ccc(NC(C)=O)cc2)on1 (stereo unspecified),nt,i,i,i,i,i,nt,nt,nt,nt,nt,
CCCOc1ccc(/C=c2\sc3nc(-c4ccco4)nn3c2=O)cc1OCC,84.0,73.0,i,i,i,i,i,i,nt,i,i,
Nc1nc(O)c(N=Nc2ccc(S(N)(=O)=O)cc2)c(=O)[nH]1,i,nt,nt,nt,nt,nt,nt,nt,nt,nt,nt,
CC(=O)OCC1=C(C(=O)O)N2C(=O)C(NC(=O)c3ccc(COc4cccc(Cl)c4Cl)o3)C2SC1 (stereo unspecified),52.9,87.6,i,i,i,i,66.0,i,i,41.3,i,DNMT1 interf DR=i
Cc1ccc(C(=O)NCc2occc2C(=O)O)o1,53.3,53.0,i,i,i,i,52.5,i,i,i,i,
COC(=O)c1ccc(N2NC(=O)/C(=C/c3ccc(-c4ccc(Cl)c(C(=O)O)c4)o3)C2=O)cc1,76,79,i,i,i,i,75,i,14,i,i,
Cc1ccc(S(=O)(=O)NC(C)CCc2ccccc2)cc1 (stereo unspecified),i,i,i,i,i,i,nt,nt,nt,nt,nt,
COc1ccc(S(=O)(=O)N2CCOCC2)cc1NC(=O)c1cccc(-n2cccc2)c1,58,73,i,i,i,i,i,i,nt,i,i,
Cc1ccc(/C=C/C(=O)NCc2ccccn2)o1,72.5,67.4,i,i,i,i,59.1,i,i,i,i,
COc1ccc(C(C(=O)NC2CCCCC2)N(Cc2cccnc2)C(=O)c2snc(C(N)=O)c2N)cc1 (stereo unspecified),i,i,i,i,i,i,nt,nt,nt,nt,nt,
Cc1ccccc1NC(=O)Cn1nnc(S(=O)(=O)c2ccc(C(C)(C)C)cc2)c1N,106.0,60.6,i,i,i,i,75.8,i,i,i,i,
CC(=O)Nc1ccc(S(=O)(=O)NCC(=O)Nc2ccc3c(c2)OCO3)cc1,i,i,i,i,i,i,nt,nt,nt,nt,nt,
SMILES,Scp1 inh,DNMT1 block,NadD inh,LMPTP block,STEP block,SUMO1-SIM PPI,Scp1 confirm,MG interference,Scp1 DSF,DNMT1 confirm,DNMT1 interf,others
O=C1Nc2ccc(S(=O)(=O)NCc3ccco3)c3cccc1c23,56,63,i,i,i,i,70,i,i,i,78,
O=C(O)c1cccc(-n2cccc2/C=C2/NC(=O)N(c3cccc(Cl)c3)C2=O)c1,85.4,97.3,i,i,i,i,63.5,i,i,i,i,
CC(=O)c1nnn(-c2nc(N)nc(N(c3ccccc3)c3ccccc3)n2)c1C,i,i,i,i,i,i,nt,nt,nt,nt,nt,
O=C(N/N=C/c1ccc([N+](=O)[O-])o1)c1ccccc1-n1cccc1,i,i,i,i,i,i,nt,nt,nt,nt,nt,
O=C(C1CC(=O)N(c2ccc(F)cc2)C1)N1CCC(c2nc3ccccc3[nH]2)CC1 (stereo unspecified),i,i,i,i,i,i,nt,nt,nt,nt,nt,
CC(=O)Nc1ccc(NC(=O)CSc2nnc(-c3ccco3)o2)cc1,i,i,i,i,i,i,nt,nt,nt,nt,nt,
COc1ccccc1CNC(=O)CCNC(=O)N1CC(=O)Nc2ccccc21,i,i,i,i,i,i,nt,nt,nt,nt,nt,
COC(=O)c1ccccc1NC(=O)c1noc2c1CCC2,70,99,i,i,i,i,65,i,i,i,i,
Cc1ccc(S(=O)(=O)N2Cc3ccccc3CC2C(=O)Nc2ccc3c(c2)OCO3)cc1 (stereo unspecified),70.0,66.5,i,i,i,i,56.6,i,i,i,i,
CN(CC(=O)NCC(=O)Nc1ccc(F)cc1)C1CCS(=O)(=O)C1 (stereo unspecified),i,i,i,i,i,i,nt,nt,nt,nt,nt,
CSc1ccccc1NC(=O)c1noc2c1CCC2,63,81,i,i,i,i,67,i,i,i,i,
CC(C)(C)c1ccc(OCC(=O)Nc2ccncc2)cc1,i,i,i,i,i,i,nt,nt,nt,nt,nt,
Cc1ccc(OCc2nn3c(-c4ccco4)nnc3s2)cc1,i,i,i,i,i,i,nt,nt,nt,nt,nt,
